Screening results deposited in PubChem BioAssay by several laboratories.
Only some compounds are listed: those with a hit (about 3.6% of all), similar ones and a draw of the others.
NR3A LBD binder: modulates the human NR3A ligand-binding domain. NR3A LBD differential scanning fluorimetry, Tm shift; 0% = protein alone, 100% = glycine-bound protein. Tm shift relative to glycine control, % at 25 µM. actives 2.5% (n = 340,000);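 active means melting temperature shift of at least 10% of the positive control shift, at one fixed dose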
FGF22 binding: shifts melting point of recombinant human FGF22. recombinant FGF22 thermal shift, SYPRO orange fluorescence; percent of sucrose octasulfate shift, DMSO zero. activity (Tm shift, normalised), % at 9.99 µM. actives 1.5% (n = 340,000). Q9HCT0;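 active means mean Tm shift, scaled 0 neutral to 100 positive control, at about 1.3% or above, every replicate too, limit read from the data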
Target sequence (Q9HCT0 whole entry, looked up): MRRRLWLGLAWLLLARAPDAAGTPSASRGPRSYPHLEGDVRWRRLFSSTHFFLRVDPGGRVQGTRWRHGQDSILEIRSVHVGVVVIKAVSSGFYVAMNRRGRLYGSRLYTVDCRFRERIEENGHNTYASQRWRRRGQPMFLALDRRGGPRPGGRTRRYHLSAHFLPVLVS
EBNA-1 inhibitor: blocks EBNA-1 binding to DNA. EBNA-1 DNA binding, fluorescence polarization. inhibition, % at 14.8 µM. actives 0.34% (n = 300,000); in the data active means inhibition above about 28%
NS3 helicase inh: blocks Hepatitis C virus NS3 helicase unwinding | NS3 helicase DNA unwinding, Cy5 molecular beacon fluorescence | inhibition, % at 10.9 µM | actives 0.56% (n = 290,000);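 active means inhibition above the mean of all tested compounds plus 3 SD, set per campaign, cut at about 35% in these data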;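 further: 0% = DMSO wells and 100% = thioflavine S control wells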
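Compound dosing – single dose, 10.9 µM nominal final, DMSO 0.8% final · System – NS3 helicase fragment of HCV · Buffer or medium – MOPS pH 6.5, MgCl2, DTT, Tween20, BSA · Signal – Cy5 beacon fluorescence read at start and 1 h · Also added – annealed dual-labelled DNA beacon duplex, ATP-started · Schedule – 1 h at 25 °C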
ZTA DNA inh: counter-screen for EBNA-1 inhibitors: inhibitors of Epstein-Barr virus ZTA; P03206; ZTA-DNA binding, fluorescence polarization; inhibition, % at 11 µM; actives 0.15% (n = 320,000); in the data active means inhibition above about 33%
Target sequence (P03206 whole entry, looked up): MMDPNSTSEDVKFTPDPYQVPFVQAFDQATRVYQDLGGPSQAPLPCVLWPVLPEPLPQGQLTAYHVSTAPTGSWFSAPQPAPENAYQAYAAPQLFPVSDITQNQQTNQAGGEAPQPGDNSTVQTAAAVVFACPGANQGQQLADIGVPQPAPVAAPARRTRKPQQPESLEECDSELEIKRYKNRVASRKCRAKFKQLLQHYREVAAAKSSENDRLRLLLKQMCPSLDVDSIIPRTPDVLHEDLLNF
FID counter: fluorescent intercalator displacement, NS3 helicase counter-screen; DNA fluorescent intercalator displacement, fluorescence; inhibition, % at 7.9 µM; actives 0.17% (n = 290,000); in the data active means inhibition above about 37%;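 further: 0% = vehicle and 100% = reference compound; higher means more ethidium bromide displaced from hairpin DNA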
Active calls of the source: *; · = no result shown.

SMILES	NR3A LBD binder	FGF22 binding	EBNA-1 inhibitor	NS3 helicase inh	ZTA DNA inh	FID counter
COCC(=O)N(C)C[C@H]1Oc2ncc(-c3ccc(F)cc3)cc2C(=O)N([C@@H](C)CO)C[C@@H]1C	·	0	·	·	·	·
Cc1cc(C)c(S(=O)(=O)/N=C2\C=CC(=O)C(Cl)=C2)c(C)c1	12*	·	5	7	-15	-12
O=S(=O)(N[C@H]1CC[C@H](CCn2cc(C3(O)CCCC3)nn2)O[C@@H]1CO)c1ccc(Cl)cc1	·	0	·	·	·	·
O=C(C[C@@H]1C[C@H]2c3cc(NS(=O)(=O)c4ccc(F)cc4)ccc3O[C@H]2[C@@H](CO)O1)NCc1ccncc1	·	0	·	·	·	·
CO[C@@H]1CN(C)C(=O)c2ccc(NC(=O)C3CCOCC3)cc2OC[C@H](C)N(C(=O)c2ccccc2)C[C@@H]1C	·	0	·	·	·	·
O=C(C[C@@H]1C=C[C@@H](NC(=O)CC2CC2)[C@@H](CO)O1)NCc1ccc(-c2ccccc2)cc1	·	0	·	·	·	·
CCCNC(=O)C[C@H]1CC[C@H]2[C@H](COc3ccc(NC(=O)c4cc(C)on4)cc3C(=O)N2C)O1	·	0	·	·	·	·
CCN(c1ccccc1)S(=O)(=O)c1ccc(Cl)c(NC(=O)COC(=O)c2cc(O)c3ccccc3c2O)c1	·	·	7	18	1	-21
CCCc1c(C(=O)N/N=C/c2ccc(OCc3ccc(F)cc3)cc2)nnn1-c1nonc1N	·	0	·	·	·	·
CCC(=O)Nc1ccc2c(c1)C(=O)N(C)C[C@@H](OC)[C@H](C)CN(Cc1ccccn1)[C@H](C)CO2	·	0	·	·	·	·
C[C@H](CO)N1C[C@H](C)[C@@H](CN(C)C(=O)Cc2ccccc2)OCCCC[C@H](C)Oc2ccc(NC(=O)Cc3ccccc3)cc2C1=O	·	0	·	·	·	·
O=C(Cc1ccccc1)NC(CSSCC(NC(=O)Cc1ccccc1)C(=O)O)C(=O)O (stereo unspecified)	36*	·	·	·	·	·
O=C(N/N=C/c1c[nH]c2ccccc12)c1cc(-c2ccc(-c3ccccc3)cc2)n[nH]1	20*	·	-8	-20	4	-4
CS(=O)(=O)N1CCCCN2[C@@H](CO)[C@H](c3ccc(C#Cc4ccccn4)cc3)[C@@H]2C1	·	0	·	·	·	·
COc1ccc(CNC(=O)Nc2cc(C)ccc2C)cc1	0	0	9	-19	-12	-1
CC(C)NC(=O)N(C)C[C@H]1OCCCC[C@H](C)Oc2ccc(NC(=O)c3ccccc3)cc2C(=O)N([C@@H](C)CO)C[C@H]1C	·	0	·	·	·	·
CC(C)n1c(NCc2ccccc2O)nc2ccccc21	3	0	-5	4	10	0
Cc1nc(C)c(CCNC(=O)c2ccc(C(F)(F)F)cc2)s1	16*	·	-6	1	5	-1
Fc1ccccc1Nc1nc2ccccc2o1	34*	0	6	8	6	-11
COc1ccc2nc3ccccc3nc2c1NC(=O)c1ccccc1Cl	-1	43*	-2	-4	-20	-8
C[C@H]1CN([C@@H](C)CO)C(=O)Cc2cc(NC(=O)Cn3cnnn3)ccc2O[C@@H]1CN(C)Cc1ccc(Cl)c(Cl)c1	·	0	·	·	·	·
Cc1cc(O)cc(C)c1Cl	0	0	9	·	4	·
O=[N+]([O-])c1nn(-c2ccc3c(c2)OCCO3)n(O)c1=NCc1ccc(F)cc1	13*	·	-3	16	3	-1
CCOC(=O)/C(=C\c1cn(C)c2ccccc12)[N+](=O)[O-]	34*	0	-2	8	5	-6
Cc1cc(C(=O)Nc2cccc3c2O[C@@H](CN(C)S(=O)(=O)c2cccs2)[C@H](C)CN([C@@H](C)CO)C3=O)n(C)n1	·	0	·	·	·	·
SMILES	NR3A LBD binder	FGF22 binding	EBNA-1 inhibitor	NS3 helicase inh	ZTA DNA inh	FID counter
CN1CCN(C(=O)C[C@@H]2CC[C@@H]3[C@H](COC[C@@H](O)CN3CC3CCCCC3)O2)CC1	·	0	·	·	·	·
COc1ccc2nc(NC(=O)c3cccs3)sc2c1	19*	0	5	-5	-9	-4
CC(C)(C)NC(=O)c1cc(-c2ccccc2)n[nH]1	1	0	11	7	9	-1
CC(=O)N1CC[C@@H]2[C@H]1c1cc(-c3ccc(C#N)cc3)ccc1N(C)[C@H]2CO	·	0	·	·	·	·
COc1ccc(/C=N/Nc2nc(Nc3ccccc3)nc(N3CCCC3)n2)cc1[N+](=O)[O-]	26*	0	4	-70	-11	-5
c1ccc2c(-c3nn[nH]n3)cccc2c1	12*	·	13	8	0	4
C[C@@H]1CN([C@@H](C)CO)C(=O)c2cc(NS(=O)(=O)c3cn(C)cn3)ccc2O[C@H]1CN(C)Cc1ccc(C(=O)Nc2ccccc2N)cc1	·	0	·	·	·	·
O=C(CN1C(=O)S/C(=C/c2ccccn2)C1=O)N1CCOCC1	0	0	7	3	6	-1
CCOC(=O)c1ccc(NC(=S)N2CCSC2c2ccc(Br)cc2)cc1 (stereo unspecified)	18*	·	7	-6	9	-5
C[C@@H]1CCCCO[C@H](CN(C)C(=O)Nc2ccc(C(F)(F)F)cc2)[C@@H](C)CN([C@H](C)CO)C(=O)c2cc(NS(=O)(=O)c3cn(C)cn3)ccc2O1	·	1.5*	·	·	·	·
O=C(CCCCC(=O)OC1CCCCC1)OC1CCCCC1	1	43*	·	·	·	·
CCC1(C)COC(C)(CC(=O)NNC(=O)Nc2ccccc2)OC1 (stereo unspecified)	1	44*	-9	-9	17	-1
CCCCC(=O)Nc1ccc(C(=O)Nc2ccc(S(=O)(=O)N3CCCC3)cc2)cc1	31*	·	14	-2	6	-10
O=C(C[C@@H]1C=C[C@H](NC(=O)C2CCOCC2)[C@H](CO)O1)NCC1CCCCC1	·	0	·	·	·	·
O=C(Nc1ccc(F)c(Cl)c1)Nc1csc2ccccc12	39*	0	17	-2	3	4
CCc1ccc(NC(=O)CSc2nc3n[nH]c(C)c3c(=N)n2-c2cccc(OC)c2)cc1	23*	·	7	-27	1	-10
O=C(Nc1cccc(C(F)(F)F)c1)c1cc[n+]([O-])cc1	-1	0	-5	-2	-3	-2
O=C(COC(=O)/C=C/c1cc(Br)ccc1F)Nc1ccc2[nH]c(=O)[nH]c2c1	10*	·	20	·	-1	·
CCc1ccc(C(CC(=O)c2ccc(Cl)cc2)C(=O)O)cc1 (stereo unspecified)	0	·	-6	29	-22	-45
Oc1ccc(C=NN=C2c3ccccc3-c3ccccc32)c(O)c1	23*	0	·	·	·	·
Brc1ccc(-c2noc(C3CCCCC3)n2)cc1	14*	0	-7	0	-7	-2
COC(=O)C[C@H]1C[C@@H]2c3cc(NC(=O)CC4CC4)ccc3O[C@@H]2[C@H](CO)O1	·	0	·	·	·	·
O=C(Nc1ccc(S(=O)(=O)N2CCCC2)cc1)c1ccc(Cl)nc1	-2	0	-3	·	12	·
CC1=NN(c2nc(-c3ccc(C)cc3)cs2)C(=O)C1N=Nc1ccc(C(N)=O)cc1 (stereo unspecified)	27*	0	-10	6	2	-1
COc1ccc(-c2cc(-c3ccccc3O)[nH]n2)cc1OC	-6	·	-5	-44	0	-12
